# A selection: hits, their analogues and other compounds. The true share with any hit is near 3.7%.
# KCNK9 inh-1: human KCNK9 channel inhibition; Q9NPC2; HEK293 KCNK9, FluxOR thallium flux fluorescence; hits give low values; B-score at 10 µM; 1.2% of 310,000 active; AID 488922;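 active means ratio B-score over 3 SD below the library mean, with starting fluorescence within 5 SD of its mean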;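 further: negative B-score means less thallium flux so channel inhibition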
# Target sequence (Q9NPC2 whole entry, looked up): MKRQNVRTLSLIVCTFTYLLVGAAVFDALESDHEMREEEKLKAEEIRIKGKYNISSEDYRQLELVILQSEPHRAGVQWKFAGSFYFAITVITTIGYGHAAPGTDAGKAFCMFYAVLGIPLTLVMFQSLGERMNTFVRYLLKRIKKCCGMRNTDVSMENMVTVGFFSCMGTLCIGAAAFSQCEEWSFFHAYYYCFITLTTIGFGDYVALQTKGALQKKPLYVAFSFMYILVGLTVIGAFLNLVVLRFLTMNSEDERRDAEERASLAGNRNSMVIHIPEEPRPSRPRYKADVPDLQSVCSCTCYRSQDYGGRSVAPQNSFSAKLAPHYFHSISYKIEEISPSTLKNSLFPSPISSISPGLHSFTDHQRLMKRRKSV
# hERG rescue: shields human hERG channel from block by proarrhythmic agents. CHO-hERG, FluxOR thallium flux, dofetilide IC70 present. activation (rescue from dofetilide block), less the hit threshold, % at 10 µM. 0.51% of 310,000 active;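 active means activation above the mean of controls blocked by dofetilide plus 5 SD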;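 further: thallium influx through hERG after potassium depolarization seen as dye fluorescence rise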
# KCNK3 block: human KCNK3 channel inhibition, primary screen; O14649; 0.84% of 340,000 active; CHO-KCNK3 thallium flux, FluxOR fluorescence; hits give low values; B-score at 10 µM;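 active means B-score under library mean minus 4 SD, starting fluorescence ratio at most library mean plus 5 SD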;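 further: more negative B-score means stronger inhibition of thallium flux through KCNK3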
# Target sequence (O14649 whole entry, looked up): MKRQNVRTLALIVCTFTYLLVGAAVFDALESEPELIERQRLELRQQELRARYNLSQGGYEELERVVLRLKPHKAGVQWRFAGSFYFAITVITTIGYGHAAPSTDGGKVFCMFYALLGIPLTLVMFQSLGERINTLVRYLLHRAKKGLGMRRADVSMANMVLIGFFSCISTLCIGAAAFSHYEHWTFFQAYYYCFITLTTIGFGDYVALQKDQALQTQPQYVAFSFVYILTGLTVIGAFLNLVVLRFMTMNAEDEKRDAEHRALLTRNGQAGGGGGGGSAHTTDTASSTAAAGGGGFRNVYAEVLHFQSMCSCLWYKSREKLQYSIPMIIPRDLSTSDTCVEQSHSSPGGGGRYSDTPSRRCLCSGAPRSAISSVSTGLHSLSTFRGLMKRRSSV
# KCNQ1 act: human KCNQ1 channel potentiation or activation | AID 2648 | P51787 | B-score at 10 µM | 0.35% of 310,000 active | CHO-K1 KCNQ1, thallium flux FluxOR fluorescence; hits give high values;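 active means fluorescence ratio B-score, a plate-corrected score, at least three library SD, with initial intensity B-score within 5 SD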
#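 Assay system: CHO-K1 cells stably expressing KCNQ1; Medium: assay buffer with matched DMSO; Also added: K+/Tl+ depolarizing stimulus; Dosing: single dose; Timing: dye 90 min, compound 20 min, room temperature; Measured by: kinetic FluxOR thallium fluorescence, 10-s 1-Hz baseline, 110-s post-stimulus read; Read-out: peak-minus-minimum fluorescence over initial fluorescence, negative-control normalized, B-scored.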
# Kir21 inh: blocks the mouse Kir2.1 inward-rectifier potassium channel | B-score at 10 µM | 0.85% of 310,000 active | P35561 | AID 1672 | HEK293-Kir2.1, FluxOR thallium flux fluorescence; hits give low values;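 active means fluorescence ratio B-score at or below minus 3 SD of library scores, with starting-brightness B-score within 2 SD, cut at about -4.2 in these data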;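 further: channel flux triggered by added potassium and thallium sulfate stimulus; B-score of peak minus minimum fluorescence over baseline after thallium stimulus; more negative B-score means stronger Kir2.1 block with less thallium influx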
# KCNQ1 inh: human KCNQ1 channel inhibition; AID 2642; CHO-K1 KCNQ1, FluxOR thallium flux fluorescence; hits give high values; P51787; B-score at 10 µM; 1.3% of 310,000 active;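 active means compounds whose thallium flux B-score, printed positive for inhibition, exceeds three library SD while starting fluorescence stays within three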;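 further: channel opened by potassium depolarization with thallium stimulus after 20 min compound exposure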
# hERG inh: blocks human hERG, in counter-screen for Kir2.1 inhibitors. shares compounds with Kir21 inh. hERG-expressing cells, thallium flux. inhibition, % at 10 µM. 20% of 320 active. AID 2236;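 further: host cells are CHO cells stably expressing hERG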
# KCNK9 inh-2: human KCNK9 off-target activity of Kir2.1 blockers; shares compounds with Kir21 inh; KCNK9-expressing cells, ion flux inhibition; inhibition, % at 10 µM; 5% of 320 active
# Kir21 ephys inh: mouse Kir2.1 inward rectifier channel inhibition | Kir2.1 cells, automated patch-clamp current inhibition | shares compounds with Kir21 inh | inhibition, % at 25 µM | 71% of 320 active | AID 463252
# KCNQ1 block val: confirmation of human KCNQ1 potassium channel inhibitors; 93% of 1,600 active; KCNQ1 cell line, FluxOR thallium flux fluorescence; shares compounds with KCNQ1 inh; AID 588353; inhibition, % at 10 µM;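 active means primary screen active, with duplicate mean exceeding buffer control mean plus 3 SD of buffer wells, cut at about 28% in these data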;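 further: 0% = buffer control ratio and 100% = XE991 inhibitor control ratio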
# CHO KCNQ1 ctr: counter-screen for KCNQ1 inhibitors: effect in parental CHO cells; fluorescence ratio (Tl flux) at 10 µM; 21% of 1,600 active; parental CHO-K1, FluxOR thallium flux fluorescence ratio; hits give low values; zero means no signal rise above baseline; shares compounds with KCNQ1 inh;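 active means mean of duplicate thallium-flux fluorescence ratios in parental host cells more than 5 SD below the buffer control mean, cut at about 0.38 in these data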;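 further: ratio is peak minus minimum fluorescence divided by baseline fluorescence; actives read low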
# KCNQ2 spec: rat KCNQ2 inhibition in KCNQ1 inhibitor specificity screen. shares compounds with KCNQ1 inh. KCNQ2 cells, FluxOR thallium flux fluorescence. inhibition, % at 10 µM. 71% of 1,600 active. AID 651746;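 active means mean percent inhibition of the KCNQ2 thallium signal more than 5 SD above the buffer-only control wells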;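 further: KCNQ2 expressed in CHO cells; 0% = buffer control wells and 100% = XE-991 inhibitor control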
# KCNQ1 KCNE1 spec: selectivity of KCNQ1 inhibitors: inhibition of human KCNQ1/KCNE1 channel. shares compounds with KCNQ1 inh. KCNQ1/KCNE1 cells, FluxOR thallium flux fluorescence. inhibition, % at 10 µM. 77% of 1,600 active;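 active means mean percent inhibition of duplicate wells above the buffer-only control mean plus 3 SD of those controls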;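 further: 0% = buffer only wells and 100% = XE-991 inhibitor control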
# KCNK9 block conf: human KCNK9 inhibitor confirmation; shares compounds with KCNK9 inh-1; HEK293 KCNK9 cells, FluxOR thallium flux fluorescence; inhibition, % at 10 µM; 43% of 4,900 active; AID 492992;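 active means thallium signal inhibited by more than 5 SD of the compound-free buffer control wells, on both duplicate plates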;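 further: 0% = assay buffer control wells without compound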
# Kir21 sel: mouse Kir2.1 off-target activity of KCNK9 modulators; shares compounds with KCNK9 inh-1; Kir2.1 cells, FluxOR thallium flux fluorescence; AID 492993; inhibition, % at 10 µM; 4% of 4,900 active;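 active means thallium signal drop more than 5 SD beyond the mean of the no-compound control wells, seen in both duplicate plates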;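 further: signal is fluorescence rise after thallium addition divided by baseline fluorescence; plate controls were assay buffer only for no effect and full block by chlorpromazine control for full effect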
# HEK293 Tl ctr: second counter-screen for KCNK9 modulators: effect in non-induced cells; shares compounds with KCNK9 inh-1; non-induced KCNK9-HEK293, FluxOR thallium flux; inhibition, % at 10 µM; 40% of 4,900 active; AID 492997;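 active means thallium signal drop beyond 5 SD of the untreated control mean, on both duplicate plates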;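 further: plate controls were buffer only IC0 wells for no effect and SID17386958 at its maximal inhibitory level for full effect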
# An asterisk follows results filed as active; i = inactive; ? = inconclusive; / = no result shown. Unless noted, how the calls were made is not given here.
SMILES,KCNK9 inh-1,hERG rescue,KCNK3 block,KCNQ1 act,Kir21 inh,KCNQ1 inh,hERG inh,KCNK9 inh-2,Kir21 ephys inh,others
O=C(C[C@@H]1C/C=C\CCCC(=O)OC[C@@H](c2ccccc2)NC1=O)NCCO,/,/,i,/,/,/,/,/,/,
CCCCn1c(N)c(N(CCOC)C(=O)COc2ccc(OCC)cc2)c(=O)[nH]c1=O,i,-10.6,i,i,1.55,i,/,/,/,
Cc1ccc(CSCC(=O)NCCc2ccccc2)cc1,i,-9.4,i,i,-0.81,i,/,/,/,KCNK9 block conf=i;Kir21 sel=i;HEK293 Tl ctr=i
Cc1nc(N2CCN(Cc3ccccc3)CC2)nc2c1C(=O)CC(C)C2 (stereo unspecified),i,-15.3,i,i,-7.12*,i,i,i,8.9%*,
COCCN(C(=O)CSc1nnc(C)n1-c1ccc(C)cc1)c1c(N)n(Cc2ccccc2)c(=O)[nH]c1=O,i,-12.7,i,i,1.27,i,/,/,/,
COC(=O)c1cc([N+](=O)[O-])c(-n2cncn2)c([N+](=O)[O-])c1,i,-16.0,i,i,-7.7*,i,i,i,i,
CCn1c(COc2ccc(C)cc2)nnc1SCc1ccc(C#N)cc1,i,-13.3,i,i,-7.91*,i,i,i,7.3%*,
OC(CNCCc1ccccc1)c1ccccc1 (stereo unspecified),i,-1.3,i,i,-9.65*,i,i,i,49.8%*,
CC(OC(=O)CNC(=O)COc1ccccc1)C(=O)N(C)Cc1ccccc1 (stereo unspecified),i,-20.4,i,i,0.26,i,/,/,/,
CC(=O)NC1CC2CCCC(C1)N2C(=O)Nc1ccccc1C (stereo unspecified),/,/,i,/,/,/,/,/,/,
CC(C)=CCOc1c2ccoc2c(OCC=C(C)C)c2oc(=O)ccc12,/,/,i,/,/,/,/,/,/,
COc1cccc(C(C)NC(=S)NCc2ccc(Cl)cc2)c1 (stereo unspecified),i,-19.9,i,i,-7.85*,8*,i,i,31.4%*,KCNQ1 block val=0.0;CHO KCNQ1 ctr=0.524;KCNQ2 spec=i;KCNQ1 KCNE1 spec=i
COC(=O)C=C1CCC2C3CCC4=CC(=O)C(Br)CC4(C)C3C(=O)CC12C (stereo unspecified),/,/,i,/,/,/,/,/,/,
COc1cccc(OC)c1C(=O)Nc1ccc(N2CCCC2)cc1,i,-4.6,i,i,3.03,i,i,i,i,
C(=C\c1ccccc1)/CN1CCN(Cc2nc(Cc3ccccc3)no2)CC1,i,-10.3,i,i,-0.13,i,/,/,/,KCNK9 block conf=i;Kir21 sel=i;HEK293 Tl ctr=i
c1ccc(Cc2noc(CN3CCN(C4CCc5ccccc5C4)CC3)n2)cc1 (stereo unspecified),i,-13.1,i,i,-0.05,i,/,/,/,KCNK9 block conf=i;Kir21 sel=i;HEK293 Tl ctr=i
Cc1cc(OCCOCCNCc2ccccc2)ccc1C(C)C,i,-17.1,i,i,-7.84*,i,49.0%*,i,52.3%*,
CCCC(=NCCc1c(C)[nH]c2ccccc12)C1=C(O)CC(c2ccccc2)CC1=O (stereo unspecified),i,-7.8,i,i,-1.61,i,/,/,/,KCNK9 block conf=i;Kir21 sel=i;HEK293 Tl ctr=i
Cc1cc(C)c(C)c(OCCCCN(C)Cc2ccccc2)c1,i,-5.8,i,i,-7.28*,i,i,i,8.7%*,KCNK9 block conf=i;Kir21 sel=46.5%*;HEK293 Tl ctr=i
CSc1ccc(CNCC(O)c2ccccc2)cc1 (stereo unspecified),i,-5.5,i,i,-6.18*,i,i,i,54.1%*,
O=C(CN1CCN(Cc2ccc(Cl)cc2)CC1)N1CCc2ccccc21,i,-4.7,i,i,-9.49*,i,i,i,16.3%*,
Cc1cc(C)c(NC(=O)CNC(=O)COC(=O)CN2C(=O)NC3(CCCC3)C2=O)c(C)c1,i,-7.8,i,i,0.03,i,/,/,/,
O=C(O)c1cnn(-c2nc(-c3ccc(Cl)c(Cl)c3)cs2)c1C(F)(F)F,i,-3.5,i,i,3.04,i,i,i,i,KCNK9 block conf=i;Kir21 sel=i;HEK293 Tl ctr=i
COc1ccc(CN(C)CC2CCCN(CCc3ccc(F)cc3)C2)cc1OC (stereo unspecified),i,-2.6,i,i,-6.23*,i,i,i,22.3%*,
COc1ccccc1C(=O)NCc1ccccn1,i,-3.6,i,i,-2.1,i,/,/,/,
C#CCNC(=O)C1=C[C@@H](c2ccc(C#C)cc2)C[C@@H](OCc2ccc(CO)cc2)O1,i,-10.9,i,i,-6.26*,i,i,i,6.4%*,
O=C(c1cc(COc2ccc3c(c2)CCCC3)on1)N1CCCC1,i,-5.6,i,i,4.09,i,i,i,i,
CCCCn1c(N)c(N(CCOC)C(=O)COC(=O)CCOc2ccccc2)c(=O)[nH]c1=O,i,-5.8,i,i,0.06,i,i,i,?,
Cc1ccc(C(=O)N(c2ccccc2)C2CC(C)N(C(=O)c3ccco3)c3ccccc32)cc1 (stereo unspecified),i,-11.1,i,i,-1.96,i,/,/,/,KCNK9 block conf=i;Kir21 sel=i;HEK293 Tl ctr=i
